What all share (assay type): functional
Test [1] concerns Escherichia coli. The test can be described thus: Antimicrobial activity against Escherichia coli at 1 ug/mL after 48 hrs by cup plate agar diffusion method. The note with it: read-out: IZ. The method in brief: (§1)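 Cup plate agar diffusion. Compounds dissolved in DMSO at 1 µg/mL. Plates incubated 48 h at 37 °C, then inhibition zone diameter measured in mm. DMSO served as solvent control and ampicillin as reference.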
A general note: Agar diffusion results depend on both activity and mobility in agar.

In test [2] the test system is Bacillus subtilis. The test can be described thus: Antimicrobial activity against Bacillus subtilis at 1 ug/mL after 48 hrs by cup plate agar diffusion method. To be noted: read-out: IZ. The method in brief:
as §1

Test [3] relates to Staphylococcus aureus. The test can be described thus: Antimicrobial activity against Staphylococcus aureus at 1 ug/mL after 48 hrs by cup plate agar diffusion method. To be noted: read-out: IZ. The gist of the method: as §1
The subject of test [4] is Pseudomonas aeruginosa. The test can be described thus: Antimicrobial activity against Pseudomonas aeruginosa at 1 ug/mL after 48 hrs by cup plate agar diffusion method. The note with it: read-out: IZ. The method in brief: as §1
For test [5], the system named is MCF7. The test can be described thus: Cytotoxicity against human MCF7 cells assessed as inhibition of cell viability at 50 ug/mL after 48 hrs by MTT assay. The note with it: MCF7, 48 h. The gist of the method:
(§2)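 MCF7 cells kept in DMEM with 10% FBS, 2 mM L-glutamine and antibiotics at 37 °C, 5% CO2. Cells plated at 0.5 × 10⁵ per well in serum-free medium and exposed for 48 h to DMSO-dissolved compound (25, 50, 100 µg/mL). MTT then added for 4 h and formazan dissolved in acidified isopropanol. Absorbance read at 570 nm in triplicate, expressed as % viability versus untreated cells.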
In general terms: Tetrazolium assays rely on reduction of a dye to a coloured formazan, in cell work by metabolically active cells.

Test [6] concerns MCF7. The test can be described thus: Cytotoxicity against human MCF7 cells assessed as inhibition of cell viability at 100 ug/mL after 48 hrs by MTT assay. The note with it: MCF7, 48 h. The gist of the method: as §2
For test [7], the system named is MCF7. The test can be described thus: Cytotoxicity against human MCF7 cells assessed as inhibition of cell viability at 25 ug/mL after 48 hrs by MTT assay. To be noted: MCF7, 48 h. The gist of the method: as §2

On to `N#Cc1c(-c2ccc(Cl)cc2)cc(-c2cccs2)nc1O[C@@H]1O[C@H](CO)[C@H](O)[C@H]1O`, for which the zone of inhibition at 1 µg/mL in test [1] is 2 mm; in test [2] it was 3.5 mm; in test [3] it was 3 mm; in test [4], 9 mm.

`N#Cc1c(-c2ccc(Cl)cc2)cc(-c2cccs2)nc1O[C@@H]1O[C@H](CO)[C@H](O)[C@H](O)[C@H]1O`: the zone of inhibition at 1 µg/mL in test [1], in test [2], in test [3] and in test [4] was 0 mm each time.

Take `CC(=O)OC[C@H]1O[C@@H](Oc2nc(-c3cccs3)cc(-c3ccc(Cl)cc3)c2C#N)[C@H](OC(C)=O)[C@@H]1OC(C)=O`: the inhibition at 50 µg/mL in test [5] turned out to be 7%. The zone of inhibition at 1 µg/mL turned out to be 3 mm in test [1], 8 mm in test [2], 9 mm in test [3] and 25 mm in test [4]. Moreover, the inhibition at 100 µg/mL in test [6] came out at 12%. Also, the inhibition at 25 µg/mL in test [7] was determined as 2%.

With `COc1cccc2c1C(=O)c1c(O)c3c(c(O)c1C2=O)C[C@@](O)(C(=O)CO)C[C@@H]3O[C@H]1C[C@H](N)[C@H](O)[C@H](C)O1` [DOXORUBICIN], the inhibition at 50 µg/mL in test [5] was determined as 15%. The inhibition at 100 µg/mL in test [6] stood at 50%. Moreover, in test [7], the inhibition at 25 µg/mL worked out at 6%.

On to `O=c1[nH]cc(F)c(=O)[nH]1` [FLUOROURACIL], for which, in test [5], the inhibition at 50 µg/mL stood at 0%. For the same compound, the inhibition at 100 µg/mL in test [6] amounted to 7%. For the same compound, the inhibition at 25 µg/mL in test [7] was 0%.

Regarding `CC(=O)OC[C@H]1O[C@@H](Oc2nc(-c3cccs3)cc(-c3ccc(Cl)cc3)c2C#N)[C@H](OC(C)=O)[C@@H](OC(C)=O)[C@H]1OC(C)=O`, the inhibition at 50 µg/mL in test [5] turned out to be 5%. In addition, the zone of inhibition at 1 µg/mL in test [1] came to 5 mm; in test [2], 10 mm; in test [3] it was 12 mm; in test [4], 26 mm. Also, the inhibition at 100 µg/mL in test [6] was 20%. Further, the inhibition at 25 µg/mL in test [7] turned out to be 0%.

For `CC(=O)OC[C@H]1O[C@@H](O[C@H]2[C@H](OC(C)=O)[C@@H](OC(C)=O)[C@H](Oc3nc(-c4cccs4)cc(-c4ccc(Cl)cc4)c3C#N)O[C@@H]2COC(C)=O)[C@H](OC(C)=O)[C@@H](OC(C)=O)[C@H]1OC(C)=O`, the inhibition at 50 µg/mL in test [5] worked out at 5%. In addition, in test [6], the inhibition at 100 µg/mL was 10%. Also, in test [7], the inhibition at 25 µg/mL came out at 0%.

With `CC1(C)S[C@@H]2[C@H](NC(=O)[C@H](N)c3ccccc3)C(=O)N2[C@H]1C(=O)O` [AMPICILLIN], the zone of inhibition at 1 µg/mL in test [1] came out at 2 mm; in test [2], 6 mm; in test [3] it was 7 mm; in test [4] it was 23 mm.

Consider `N#Cc1c(-c2ccc(Cl)cc2)cc(-c2cccs2)nc1O[C@@H]1O[C@H](CO)[C@@H](O[C@@H]2O[C@H](CO)[C@H](O)[C@H](O)[C@H]2O)[C@H](O)[C@H]1O`, for which the zone of inhibition at 1 µg/mL in test [1] turned out to be 0 mm; in test [2], 3 mm; in test [3], 5 mm; in test [4], 10 mm.

For `N#Cc1c(-c2ccc(Cl)cc2)cc(-c2cccs2)nc1O[C@@H]1O[C@H](CO)[C@@H](O)[C@H]1O`, the inhibition at 50 µg/mL in test [5] worked out at 0%. For the same compound, the zone of inhibition at 1 µg/mL was 6 mm in test [1], 7 mm in test [2], 10 mm in test [3] and 28 mm in test [4]. Also, the inhibition at 100 µg/mL in test [6] was determined as 0%. In test [7], the inhibition at 25 µg/mL was determined as 0%.

Regarding `N#Cc1c(-c2ccc(Cl)cc2)cc(-c2cccs2)nc1O[C@@H]1O[C@H](CO)[C@@H](O)[C@H](O)[C@H]1O`, the inhibition at 50 µg/mL in test [5] amounted to 0%. Also, the zone of inhibition at 1 µg/mL in test [1] came out at 0 mm; in test [2] it was 1 mm; in test [3], 3 mm; in test [4] it was 0 mm. Moreover, the inhibition at 100 µg/mL in test [6] came to 0%. Also, the inhibition at 25 µg/mL in test [7] worked out at 0%.

On to `CC(=O)OC[C@H]1O[C@@H](Oc2nc(-c3cccs3)cc(-c3ccc(Cl)cc3)c2C#N)[C@H](OC(C)=O)[C@@H](OC(C)=O)[C@@H]1OC(C)=O`, for which the inhibition at 50 µg/mL in test [5] is 5%. Moreover, the zone of inhibition at 1 µg/mL amounted to 3 mm in test [1], 11 mm in test [2], 8 mm in test [3] and 13 mm in test [4]. In test [6], the inhibition at 100 µg/mL was found to be 10%. Also, the inhibition at 25 µg/mL in test [7] was 0%.

`CC(=O)OC[C@H]1O[C@@H](Oc2nc(-c3cccs3)cc(-c3ccc(Cl)cc3)c2C#N)[C@H](OC(C)=O)[C@H]1OC(C)=O`: the inhibition at 50 µg/mL in test [5] was found to be 0%. Moreover, the inhibition at 100 µg/mL in test [6] was determined as 8%. For the same compound, the inhibition at 25 µg/mL in test [7] was 0%.

Broadly, the inhibition is the change of the read-out against control, counted positive when it falls.
